This note sets out measurements from ChEMBL document CHEMBL1139633, “Antimalarial activity and synthesis of new trisubstituted pyrimidines” (2005).

SMILES strings stand for the structures. Values after ≈ are worked out from the molar mass of the structure shown.

Usually MIC stands for the lowest concentration found to suppress growth. Read a high MIC as a need for much substance.

The subject of the assay is Plasmodium falciparum. Description: Minimum inhibitory concentration against schizont maturation in Plasmodium falciparum NF-54. Type of assay: functional. In a few lines:
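Rieckmann micro-assay with P. falciparum NF-54 cultured in RPMI-1640 (25 mM HEPES, 1% D-glucose, 0.23% NaHCO3, 10% heat-inactivated human serum), sorbitol-synchronized to ring stage. Start at ~1% parasitaemia, 3% haematocrit; compounds 0.25–50 µg/mL in duplicate, 37 °C candle jar, 36–40 h. Giemsa smears scored by microscopy; MIC = lowest concentration blocking complete maturation to schizonts.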

Compound `O=[N+]([O-])c1cccc(-c2cc(-c3ccncc3)nc(N3CCN(c4ccccc4)CC3)n2)c1` had an MIC of 10 µg/mL (≈ 22.8 µM).

For `COc1ccc(-c2cc(-c3ccncc3)nc(N3CCN(c4ccccc4)CC3)n2)cc1`, it took 2 µg/mL (≈ 4.72 µM) to inhibit growth (MIC).

Compound `Clc1ccc(-c2cc(-c3ccncc3)nc(N3CCN(Cc4ccccc4)CC3)n2)cc1` came in with an MIC of 10 µg/mL (≈ 22.6 µM).

For `COc1cc(-c2cc(-c3ccncc3)nc(N3CCN(c4ccccc4)CC3)n2)cc(OC)c1OC`, the minimal inhibitory concentration (MIC) turned out to be 50 µg/mL (≈ 103 µM).

In turn, `COc1cc(OC)c(-c2cc(-c3ccncc3)nc(N3CCN(c4ccccc4)CC3)n2)cc1OC` gave an MIC of 10 µg/mL (≈ 20.7 µM).

The compound `CSc1ccc(-c2cc(-c3ccncc3)nc(N3CCN(C)CC3)n2)cc1` came in with an MIC of 1 µg/mL (≈ 2.65 µM).

Turning to `c1ccc(CN2CCN(c3nc(-c4ccccc4)cc(-c4ccncc4)n3)CC2)cc1`, 2 µg/mL (≈ 4.91 µM) was the least that counted as inhibitory (MIC).

`Cc1ccc(-c2cc(-c3ccncc3)nc(N3CCN(c4ccccc4)CC3)n2)cc1C` gave an MIC of 2 µg/mL (≈ 4.74 µM).

With `Cc1ccc(-c2cc(-c3ccncc3)nc(N3CCN(c4ccccc4)CC3)n2)cc1`, the MIC stood at 1 µg/mL (≈ 2.45 µM).

As for `CSc1ccc(-c2cc(-c3ccncc3)nc(N3CCN(Cc4ccccc4)CC3)n2)cc1`, the MIC came out at 2 µg/mL (≈ 4.41 µM).

As for `COc1cc(-c2cc(-c3ccncc3)nc(N3CCN(Cc4ccccc4)CC3)n2)cc(OC)c1OC`, it took 10 µg/mL (≈ 20.1 µM) to inhibit growth (MIC).

`Clc1ccc(-c2cc(-c3ccncc3)nc(N3CCN(c4ccccc4)CC3)n2)cc1` showed an MIC of 10 µg/mL (≈ 23.4 µM).

Take `Cc1ccc(-c2cc(-c3ccncc3)nc(N3CCN(C)CC3)n2)cc1`: the MIC is 1 µg/mL (≈ 2.89 µM).

Compound `COc1ccc(OC)c(-c2cc(-c3ccncc3)nc(N3CCN(c4ccccc4)CC3)n2)c1` registered an MIC of 2 µg/mL (≈ 4.41 µM).

The compound `COc1ccc(OC)c(-c2cc(-c3ccncc3)nc(N3CCN(Cc4ccccc4)CC3)n2)c1` yielded an MIC of 1 µg/mL (≈ 2.14 µM).

In turn, `COc1cc(OC)c(-c2cc(-c3ccncc3)nc(N3CCN(C)CC3)n2)cc1OC` came in with an MIC of 2 µg/mL (≈ 4.74 µM).

For `COc1ccc(OC)c(-c2cc(-c3ccncc3)nc(N3CCN(C)CC3)n2)c1`, the MIC is 0.5 µg/mL (≈ 1.28 µM).

`Cc1ccc(-c2cc(-c3ccncc3)nc(N3CCN(Cc4ccccc4)CC3)n2)cc1C`: it took 1 µg/mL (≈ 2.3 µM) to inhibit growth (MIC).

In turn, `c1ccc(-c2cc(-c3ccncc3)nc(N3CCN(c4ccccc4)CC3)n2)cc1` had an MIC of 10 µg/mL (≈ 25.4 µM).

In turn, `CSc1ccc(-c2cc(-c3ccncc3)nc(N3CCN(c4ccccc4)CC3)n2)cc1` had an MIC of 10 µg/mL (≈ 22.7 µM).

Consider `O=[N+]([O-])c1cccc(-c2cc(-c3ccncc3)nc(N3CCN(Cc4ccccc4)CC3)n2)c1`, for which the MIC came out at 2 µg/mL (≈ 4.42 µM).

`COc1ccc(-c2cc(-c3ccncc3)nc(N3CCN(C)CC3)n2)cc1` gave an MIC of 1 µg/mL (≈ 2.77 µM).

`CN1CCN(c2nc(-c3ccncc3)cc(-c3cccc([N+](=O)[O-])c3)n2)CC1` returned a minimal inhibitory concentration (MIC) of 1 µg/mL (≈ 2.66 µM).

`Cc1ccc(-c2cc(-c3ccncc3)nc(N3CCN(C)CC3)n2)cc1C` displayed an MIC of 0.5 µg/mL (≈ 1.39 µM).

In the case of `Cc1ccc(-c2cc(-c3ccncc3)nc(N3CCN(Cc4ccccc4)CC3)n2)cc1`, the MIC was found to be 2 µg/mL (≈ 4.74 µM).

In the case of `COc1cc(-c2cc(-c3ccncc3)nc(N3CCN(C)CC3)n2)cc(OC)c1OC`, inhibition of growth (MIC) required 10 µg/mL (≈ 23.7 µM).

For the compound `CN1CCN(c2nc(-c3ccccc3)cc(-c3ccncc3)n2)CC1`, the MIC amounted to 1 µg/mL (≈ 3.02 µM). Compared with the last compound, the MIC is about 10-fold lower.

Compound `COc1cc(OC)c(-c2cc(-c3ccncc3)nc(N3CCN(Cc4ccccc4)CC3)n2)cc1OC` showed an MIC of 2 µg/mL (≈ 4.02 µM).

On to `CN1CCN(c2nc(-c3ccncc3)cc(-c3ccc(Cl)cc3)n2)CC1`, for which the MIC was 2 µg/mL (≈ 5.47 µM).

As for `COc1ccc(-c2cc(-c3ccncc3)nc(N3CCN(Cc4ccccc4)CC3)n2)cc1`, it took 1 µg/mL (≈ 2.29 µM) to inhibit growth (MIC). Compared with the last compound, the MIC is about 2-fold lower.

Turning to `CCc1nc(N)nc(N)c1-c1ccc(Cl)cc1` [PYRIMETHAMINE], inhibition of growth (MIC) required 10 µg/mL (≈ 40.2 µM).
